Measurements: ChEMBL document CHEMBL4390639, “Design, Synthesis, and Biological Evaluation of Novel Allosteric Protein Disulfide Isomerase Inhibitors” (J Med Chem, 2019)
The source made the active and inactive calls. No cut-off for these calls is given here.

Columns and labels:
[1] = tested on: U-87 MG; assay: Up regulation of BAG3 gene expression in human U87MG cells at 10 uM incubated for 4 hrs followed by bromouridine addition during last 30 mins of incubation by TRIzol-reagent based Bru-Seq analysis relative to control; assay type: functional, U-87MG ATCC
How it was run: (§1)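 U87MG cells exposed to compound or DMSO vehicle for 4 h, with 2 mM bromouridine added for the final 30 min. Total RNA isolated with TRIzol; Bru-labelled nascent RNA captured on anti-BrdU antibody-conjugated magnetic beads and sequenced. Transcript abundance expressed as RPKM relative to DMSO. Experiment performed once.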

[2] = tested on: U-87 MG; assay: Down regulation of LRRC63 gene expression in human U87MG cells at 10 uM incubated for 4 hrs followed by bromouridine addition during last 30 mins of incubation by TRIzol-reagent based Bru-Seq analysis relative to control; assay type: functional, U-87MG ATCC
[3] = tested on: U-87 MG; assay: Down regulation of SLITRK5 gene expression in human U87MG cells at 10 uM incubated for 4 hrs followed by bromouridine addition during last 30 mins of incubation by TRIzol-reagent based Bru-Seq analysis relative to control; assay type: functional, U-87MG ATCC
How it was run: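 Nascent transcription (Bru-seq) in U87MG cells: treatment at 10 μM for 4 h, with 2 mM bromouridine added for the final 30 min. Total RNA isolated with TRIzol; Bru-labelled RNA captured using anti-BrdU antibody on magnetic beads, then sequenced. Transcript traces reported as RPKM compared with DMSO-treated cells. Single experiment.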

[4] = tested on: U-87 MG; assay: Up regulation of DEDD2 gene expression in human U87MG cells at 10 uM incubated for 4 hrs followed by bromouridine addition during last 30 mins of incubation by TRIzol-reagent based Bru-Seq analysis relative to control; assay type: functional, U-87MG ATCC; how it was run: as §1
[5] = tested on: U-87 MG; assay: Up regulation of CTH gene expression in human U87MG cells at 10 uM incubated for 4 hrs followed by bromouridine addition during last 30 mins of incubation by TRIzol-reagent based Bru-Seq analysis relative to control; assay type: functional, U-87MG ATCC; how it was run: as §1
[6] = tested on: U-87 MG; assay: Down regulation of CHSY3 gene expression in human U87MG cells at 10 uM incubated for 4 hrs followed by bromouridine addition during last 30 mins of incubation by TRIzol-reagent based Bru-Seq analysis relative to control; assay type: functional, U-87MG ATCC
[7] = tested on: U-87 MG; assay: Up regulation of CHAC1 gene expression in human U87MG cells at 10 uM incubated for 4 hrs followed by bromouridine addition during last 30 mins of incubation by TRIzol-reagent based Bru-Seq analysis relative to control; assay type: functional, U-87MG ATCC; how it was run: as §1
[8] = tested on: U-87 MG; assay: Down regulation of CTHRC1 gene expression in human U87MG cells at 10 uM incubated for 4 hrs followed by bromouridine addition during last 30 mins of incubation by TRIzol-reagent based Bru-Seq analysis relative to control; assay type: functional, U-87MG ATCC
[9] = tested on: U-87 MG; assay: Down regulation of FBXO43 gene expression in human U87MG cells at 10 uM incubated for 4 hrs followed by bromouridine addition during last 30 mins of incubation by TRIzol-reagent based Bru-Seq analysis relative to control; assay type: functional, U-87MG ATCC; how it was run: as §1
[10] = tested on: U-87 MG; assay: Down regulation of FPGT gene expression in human U87MG cells at 10 uM incubated for 4 hrs followed by bromouridine addition during last 30 mins of incubation by TRIzol-reagent based Bru-Seq analysis relative to control; assay type: functional, U-87MG ATCC
[11] = tested on: U-87 MG; assay: Up regulation of AC087672.3 gene expression in human U87MG cells at 16 uM incubated for 4 hrs followed by bromouridine addition during last 30 mins of incubation by TRIzol-reagent based Bru-Seq analysis relative to control; assay type: functional, U-87MG ATCC; how it was run: as §1
[12] = tested on: U-87 MG; assay: Down regulation of E2F1 gene expression in human U87MG cells at 16 uM incubated for 4 hrs followed by bromouridine addition during last 30 mins of incubation by TRIzol-reagent based Bru-Seq analysis; assay type: functional, cell-based; conditions: U-87MG ATCC
[13] = tested on: U-87 MG; assay: Down regulation of PRLR gene expression in human U87MG cells at 16 uM incubated for 4 hrs followed by bromouridine addition during last 30 mins of incubation by TRIzol-reagent based Bru-Seq analysis relative to control; assay type: functional, U-87MG ATCC
How it was run: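 Bru-seq in U87MG cells treated at 16 μM for 4 h; 2 mM bromouridine present during the last 30 min. TRIzol total RNA, then anti-BrdU bead capture of labelled RNA and sequencing. Readout is RPKM traces versus DMSO control. Performed once.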

[14] = tested on: U-87 MG; assay: Down regulation of IL1B gene expression in human U87MG cells at 16 uM incubated for 4 hrs followed by bromouridine addition during last 30 mins of incubation by TRIzol-reagent based Bru-Seq analysis relative to control; assay type: functional, U-87MG ATCC; how it was run: as §1
[15] = tested on: U-87 MG; assay: Down regulation of KCTD4 gene expression in human U87MG cells at 16 uM incubated for 4 hrs followed by bromouridine addition during last 30 mins of incubation by TRIzol-reagent based Bru-Seq analysis relative to control; assay type: functional, U-87MG ATCC
[16] = tested on: U-87 MG; assay: Up regulation of CYYR1-AS1 gene expression in human U87MG cells at 16 uM incubated for 4 hrs followed by bromouridine addition during last 30 mins of incubation by TRIzol-reagent based Bru-Seq analysis relative to control; assay type: functional, U-87MG ATCC; how it was run: as §1
[17] = tested on: U-87 MG; assay: Up regulation of AKR1C1 gene expression in human U87MG cells at 16 uM incubated for 4 hrs followed by bromouridine addition during last 30 mins of incubation by TRIzol-reagent based Bru-Seq analysis relative to control; assay type: functional, U-87MG ATCC; how it was run: as §1
[18] = tested on: U-87 MG; assay: Down regulation of HIST1H4B gene expression in human U87MG cells at 16 uM incubated for 4 hrs followed by bromouridine addition during last 30 mins of incubation by TRIzol-reagent based Bru-Seq analysis relative to control; assay type: functional, U-87MG ATCC
[19] = tested on: U-87 MG; assay: Up regulation of EID3 gene expression in human U87MG cells at 16 uM incubated for 4 hrs followed by bromouridine addition during last 30 mins of incubation by TRIzol-reagent based Bru-Seq analysis relative to control; assay type: functional, U-87MG ATCC; how it was run: as §1
[20] = tested on: U-87 MG; assay: Down regulation of CYP1B1 gene expression in human U87MG cells at 16 uM incubated for 4 hrs followed by bromouridine addition during last 30 mins of incubation by TRIzol-reagent based Bru-Seq analysis relative to control; assay type: functional, U-87MG ATCC
[21] = tested on: U-87 MG; assay: Up regulation of HMOX1 gene expression in human U87MG cells at 16 uM incubated for 4 hrs followed by bromouridine addition during last 30 mins of incubation by TRIzol-reagent based Bru-Seq analysis relative to control; assay type: functional, U-87MG ATCC; how it was run: as §1
[22] = tested on: U-87 MG; assay: Inhibition of colony formation in human U87MG cells assessed as combination index at 1 to 30 uM measured after 24 hrs in presence of arsenic trioxide by crystal violet staining based assay; assay type: functional, U-87MG ATCC
[23] = tested on: A 172; assay: Induction of morphological changes in human A172 cells assessed as formation of lipid vesicles around nucleus at 17 uM measured after 48 hrs by Giemsa-staining based microscopic analysis; assay type: functional, cell-based
[24] = molecular target: Protein disulfide-isomerase (Homo sapiens, UniProt P07237); assay: Binding affinity to recombinant human N-terminal His-tagged PDI expressed in Escherichia coli BL21 (DE3) pLysS by ROX dye based thermal shift assay
Protein disulfide-isomerase, sequence (P07237 whole entry): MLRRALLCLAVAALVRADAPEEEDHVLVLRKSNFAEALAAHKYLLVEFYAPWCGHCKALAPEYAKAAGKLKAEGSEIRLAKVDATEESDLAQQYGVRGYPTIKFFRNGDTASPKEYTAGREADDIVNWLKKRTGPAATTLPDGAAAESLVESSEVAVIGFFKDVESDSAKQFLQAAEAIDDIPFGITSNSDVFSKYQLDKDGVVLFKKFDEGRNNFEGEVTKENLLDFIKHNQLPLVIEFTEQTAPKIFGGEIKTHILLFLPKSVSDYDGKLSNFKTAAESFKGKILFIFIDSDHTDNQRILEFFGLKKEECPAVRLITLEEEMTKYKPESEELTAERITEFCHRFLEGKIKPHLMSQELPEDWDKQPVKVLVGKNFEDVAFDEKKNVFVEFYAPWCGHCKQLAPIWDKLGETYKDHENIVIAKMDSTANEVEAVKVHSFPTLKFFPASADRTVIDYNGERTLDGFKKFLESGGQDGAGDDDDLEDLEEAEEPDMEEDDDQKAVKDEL
How it was run: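 Thermal shift conditions: PDI (0.5 mg/mL, 50 mM Tris, pH 7.0) with ROX dye, heated 25–99 °C at 1 °C/min. […] Kd was fitted from melting-temperature change versus vehicle.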

[25] = tested on: U-87 MG; assay: Down regulation of cleaved MMP2 expression in human U87MG cells at 10 uM measured after 24 hrs by Western blot analysis; assay type: functional, cell-based; conditions: U-87MG ATCC
[26] = tested on: A 172; assay: Induction of morphological changes in human A172 cells assessed as vesicle formation at 11 uM measured after 48 hrs by Giemsa-staining based microscopic analysis; assay type: functional, cell-based

CCCCCN(CCCCC)S(=O)(=O)c1ccc(C(=O)/C=C/c2cccc(C#N)c2)cc1
fold change (FC) [1]: 17.1
fold change (FC) [2]: 2.5
fold change (FC) [3]: 3.6
fold change (FC) [4]: 11
fold change (FC) [5]: 17.7
fold change (FC) [6]: 2.6
fold change (FC) [7]: 40.9
fold change (FC) [8]: 2.4
fold change (FC) [9]: 2.7
fold change (FC) [10]: 2.3

COC(=O)c1cccc(/C=C/C(=O)c2cccc(O)c2)c1
fold change (FC) [11]: 3.8
Activity [12]: Active
fold change (FC) [13]: 2.6
fold change (FC) [14]: 5.5
fold change (FC) [15]: 3
fold change (FC) [16]: 4.3
fold change (FC) [17]: 8.1
fold change (FC) [18]: 2.7
fold change (FC) [19]: 4.8
fold change (FC) [20]: 2.8
fold change (FC) [21]: 21.6

N#Cc1cccc(/C=C/C(=O)c2ccc(O)cc2)c1
CI [22]: <1
Activity [23]: Active
Kd [24]: 9.8 µM

O=C(/C=C/c1ccc(-c2cccnc2)cc1)c1cccc(O)c1
Activity [25]: Active

CCCCCN(CCCCC)S(=O)(=O)c1ccc(C(=O)/C=C/c2cccc(O)c2)cc1
Activity [26]: Active
